Source: PubChem BioAssay
bIAP activator: increases bovine intestinal alkaline phosphatase activity. purified bovine IAP, CDP-star luminescence, 30 min; stronger effect = higher value; fold of DMSO-control signal, blank-subtracted. activation factor at 20 µM. 200,000 compounds, 0.17% hits;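 active = activation factor of 2 or more at 20 µM, a signal rise over negative controls twice the positive control's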
bIAP inh: blocks bovine intestinal alkaline phosphatase activity. 190,000 tested, under 10 active. AID 1019. purified bovine IAP, CDP-star luminescence, 30 min. inhibition, % at 20 µM;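 active = over 50% inhibition of intestinal alkaline phosphatase at 20 µM in the single-dose screen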
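Assay system: bovine IAP enzyme; medium: DEA buffer 100 mM, pH 9.8, with MgCl2 1.0 mM, ZnCl2 0.02 mM; doses: 20 µM single dose; incubation: enzyme reaction for 30 min at room temperature; detection: CDP-star luminescence signal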
mIAP inh: mouse IAP inhibition. purified mouse IAP, CDP-Star luminescence, 30 min. inhibition, % at 10 µM. 330,000 compounds, 0.2% hits;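 active = inhibition of at least 40% at 10 µM in the primary screen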
hIAP inh: blocks human intestinal alkaline phosphatase; P09923; purified IAP, CDP-Star luminescence, 30 min; inhibition, % at 10 µM; 330,000 compounds, 0.12% hits; AID 2544;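 active = inhibition reaching a set limit with compound at 10 µM in the primary screen, cut at about 35% in these data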
Target sequence (P09923 whole entry, looked up): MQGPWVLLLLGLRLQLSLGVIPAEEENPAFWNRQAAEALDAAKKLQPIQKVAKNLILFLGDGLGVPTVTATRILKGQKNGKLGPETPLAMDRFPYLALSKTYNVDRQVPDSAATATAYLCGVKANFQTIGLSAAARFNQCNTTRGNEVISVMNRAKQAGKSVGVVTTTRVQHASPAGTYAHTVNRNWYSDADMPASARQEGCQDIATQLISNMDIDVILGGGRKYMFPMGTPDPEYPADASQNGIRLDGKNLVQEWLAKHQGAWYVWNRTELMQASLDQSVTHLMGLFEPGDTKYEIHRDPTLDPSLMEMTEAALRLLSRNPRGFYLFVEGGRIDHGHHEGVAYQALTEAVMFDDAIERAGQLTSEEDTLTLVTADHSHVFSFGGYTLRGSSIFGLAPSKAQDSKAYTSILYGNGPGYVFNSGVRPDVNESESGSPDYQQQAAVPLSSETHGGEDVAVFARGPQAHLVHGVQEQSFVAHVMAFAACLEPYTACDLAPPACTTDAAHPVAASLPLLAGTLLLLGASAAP
mIAP activ: mouse IAP activation; muIAP, CDP-Star luminescence, 30 min; stronger effect = higher value; 1 = vehicle-only enzyme signal, 0 = enzyme-free wells; activation factor at 10 µM; 330,000 compounds, 0.24% hits;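 active = activation factor of at least 2 at 20 µM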
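Assay system: mouse IAP enzyme; reagent: chemiluminescent substrate CDP-Star; dosing: test compounds delivered from DMSO solution; schedule: 30 min at room temperature; measured by: luminescence from enzymatic CDP-Star hydrolysis; controls: DMSO-only wells and no-enzyme negative control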
hIAP activ: increases human intestinal alkaline phosphatase activity; P09923; AID 2524; 330,000 compounds, 0.16% hits; activation factor at 10 µM; purified human IAP, CDP-Star luminescence, 30 min; stronger effect = higher value; 1 = vehicle-only enzyme, 0 = enzyme-free background;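 active = activation factor of the enzyme at least 2-fold when tested at 20 µM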
Of the large screens only hits and unclear results are named; the others gave an inactive call. Shown are actives, neighbours in structure and some others; about 0.77% of the full set was active somewhere.

COc1ccc(C(=O)NNC2CC(=O)N(Cc3ccc(Cl)cc3)C2=O)cc1OC (centres undefined)	none
CC(=O)N1CCN(C(=O)COc2ccc(Br)cc2)CC1	none
COc1cc(CNCc2ccccn2)ccc1OCc1c(Cl)cccc1Cl	bIAP activator 2.5
CC(C)(C)OC(=O)C[C@H]1C/C=C\C[C@@H](CC(=O)N(CCO)Cc2ccccc2)C(=O)N2CCC[C@H]2COC1=O	none (no result: bIAP activator, bIAP inh)
c1ccc2cc(CSCc3nc4ccccc4[nH]3)ccc2c1	none
Cc1ccc(NC(=O)CSc2nc3ccccc3c(=O)n2CCCN2CCCCC2)cc1C	bIAP activator 2.4
Fc1ccc(-c2csc(NC(=S)Nc3ccccc3)n2)cc1	none (no result: bIAP activator, bIAP inh)
CCCCN(C(=O)c1cccc(S(=O)(=O)N(C)c2ccc(C)cc2)c1)c1c(N)n(CCCC)c(=O)[nH]c1=O	none (no result: bIAP activator, bIAP inh)
O=C(NCc1ccco1)c1sc(=S)n2c1[nH]c(=O)c1ccccc12	mIAP inh 40
CN(C)S(=O)(=O)c1cccc(NC(=S)NC23CC4CC(CC(C4)C2)C3)c1	mIAP activ 2.74 (no result: bIAP activator, bIAP inh)
S=C(NCc1cccnc1)Nc1cc(Cl)cc(Cl)c1	mIAP activ 2.1 (no result: bIAP activator, bIAP inh)
COc1cccc(C(=O)Nc2cccc3ccccc23)c1	none (no result: bIAP activator, bIAP inh)
CN(C)c1ccc(/C=C(/C(=O)c2ccc(Cl)cc2Cl)n2cncn2)cc1	mIAP inh 41.9
CC(Cc1cccs1)NC(=O)Nc1ccc(F)cc1 (centres undefined)	none
Cc1ccc(NC2=NC3(CCCCC3)N=C(N)N2)c(C)c1	bIAP activator 3.7
C#CCOCCOCCOCCNc1nc(N2CCN(C(=O)CCCCCCCCCCNC(=O)[C@H](CCC(=O)O)n3cc(CCCCCN)nn3)CC2)nc(N2CCN(C(=O)CCCCCCCCCCNC(=O)[C@@H]([C@H](C)O)n3cc(C)nn3)CC2)n1	none (no result: bIAP activator, bIAP inh)
Cc1cccc(NC(=S)NC2CC3CCCC(C2)N3Cc2cccs2)c1 (centres undefined)	mIAP activ 5.88
C=CCOc1c(Br)cc(/C=C2/C(=O)ON=C2C)cc1OC	none (no result: bIAP activator, bIAP inh)
O=C(NC1CCN(C(=O)Nc2cccc(Cl)c2)CC1)c1ccccc1	none (no result: bIAP activator, bIAP inh)
O=C(NCC1CCN(Cc2cccc(Cl)c2)CC1)Nc1ccc(Cl)cc1	mIAP activ 3.1 (no result: bIAP activator, bIAP inh)
O=C(COC(=O)c1ccc(S(=O)(=O)NCc2ccco2)cc1)Nc1ccccc1OC(F)F	bIAP activator 2.4
Cn1cc(C(=O)Nc2ccc(Cl)cc2)c(C(F)(F)F)n1	none
Cc1cc(=O)oc(C)c1C(=O)NNC(=O)C1(C)CC1Br (centres undefined)	none (no result: bIAP activator, bIAP inh)
Cc1ccc(NC(=O)NCCN2CCCCC2)cc1C	none (no result: bIAP activator, bIAP inh)
Cc1ccccc1NC(=O)Cc1nc(COC(=O)c2cc([N+](=O)[O-])ccc2NCCO)cs1	none (no result: bIAP activator, bIAP inh)
COc1ccc(-c2nn(-c3ccccc3C)cc2CNCCc2cnc[nH]2)cc1F	bIAP activator 2.3
CCC(C(=O)NCCCN1CCCCCC1)n1nc(C)c2sc3ccccc3c2c1=O (centres undefined)	none (no result: bIAP activator, bIAP inh)
Cc1ccc2ncccc2c1	none (no result: bIAP activator, bIAP inh)
O=C(CN1CCN(CC(=O)Nc2ccccc2Cl)CC1)NCC1(N2CCOCC2)CCCCC1	none (no result: bIAP activator, bIAP inh)
Cc1oc(S(=O)(=O)N2CCCCC2)cc1NC(=O)Nc1ccc(Cl)cc1	mIAP activ 2.56 (no result: bIAP activator, bIAP inh)
O=C(Nc1ccccc1)Nc1ccc(-n2ccc(C(F)(F)F)n2)cc1	mIAP activ 2.4 (no result: bIAP activator, bIAP inh)
Cc1ccc(/C=C/C(=O)NC2=NCCS2)cc1	hIAP inh 41
COc1ccc(-c2nc(CS(=O)CC(=O)N3CCOCC3)c(C)o2)cc1OC (centres undefined)	none (no result: bIAP activator, bIAP inh)
O=C(Nc1ccccc1)Nc1ccc(Cl)c(S(=O)(=O)N2CCOCC2)c1	mIAP activ 2.8
Cn1c(C(=O)N[C@@H](C(=O)O)c2ccccc2)cc2cc(F)ccc21	none (no result: bIAP activator, bIAP inh)
O=S(=O)(c1ccc2c(c1)OCCO2)N1CCC(n2nnc3cc(F)ccc32)CC1	bIAP activator 2.1
